Data set [1] concerns the target T1, Sphingosine 1-phosphate receptor 3 (Homo sapiens, UniProt Q99500). Kind of data set: Antagonist activity at human S1P3 expressed in EDG3-Ga15-bla HEK293T cells incubated for 45 mins by scintillation counting based [35S]GTP-gamma-S binding assay relative to control. It counts as cell membranes, Cell membrane. (In general: Binding of GTPγS marks nucleotide exchange on a G protein.)

Data set [2] concerns Cerebellum. Kind of data set: Induction of remyelination in lysophosphatidylcholine-induced demyelination in CD1 mouse organotypic cerebellar slice at 0.01 to 10 nM incubated for 7 days by immunohistochemistry based three-dimensional brain cell culture assay. It counts as functional, tissue-based. As to conditions: dose 0.01-10 nM, time 7.0 day. The gist of the method:
(§1)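 Cerebellum from P1-2 CD1 mouse pups cut into 350 μm parasagittal slices. Cultured on inserts at 36–37 °C, 5% CO2, in MEM/horse serum/EBSS/glucose medium for 13 days. Demyelination with 0.5 mg/ml LPC overnight, then 24 h in medium, then 7 days of treatment. Slices immunostained for MBP and CBD and imaged by confocal at ×40. Myelination index = CBD+MBP double-stained area divided by CBD single-stained area. ANOVA with Dunnett test.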

In data set [3] the test system is Cerebellum. The experiment in a line: Induction of remyelination in lysophosphatidylcholine-induced demyelination in CD1 mouse organotypic cerebellar slice assessed as myelination index level at 0.01 to 10 nM incubated for 7 days by immunohistochemistry based three-dimensional brain cell culture assay (reference value: 50%). As to conditions: dose 0.01-10 nM, time 7 day. It counts as functional. The gist of the method: as §1

The target of data set [4] is Sphingosine 1-phosphate receptor 1 (Homo sapiens, UniProt P21453). The experiment in a line: Agonist activity at human S1P1 in HLE cell membranes incubated for 45 mins by scintillation counting based [35S]GTP-gamma-S binding assay. Further details: species or system Cell membrane.
Sequence of Sphingosine 1-phosphate receptor 1 (P21453 whole entry): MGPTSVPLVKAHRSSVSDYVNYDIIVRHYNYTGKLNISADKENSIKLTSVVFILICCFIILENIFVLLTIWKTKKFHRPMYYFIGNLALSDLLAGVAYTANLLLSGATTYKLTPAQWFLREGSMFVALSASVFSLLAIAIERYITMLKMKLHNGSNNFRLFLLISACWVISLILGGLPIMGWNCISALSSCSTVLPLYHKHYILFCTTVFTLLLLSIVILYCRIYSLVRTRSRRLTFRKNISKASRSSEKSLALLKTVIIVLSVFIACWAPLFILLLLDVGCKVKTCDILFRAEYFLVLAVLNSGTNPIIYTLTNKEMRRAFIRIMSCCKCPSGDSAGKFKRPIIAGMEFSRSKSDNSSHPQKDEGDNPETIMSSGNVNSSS
Data set [5] concerns Cerebellum. The experiment in a line: Induction of remyelination in lysophosphatidylcholine-induced demyelination in CD1 mouse organotypic cerebellar slice assessed as promotion of Purkinje cell axonal remyelination at 0.01 to 10 nM incubated for 7 days by immunohistochemistry based three-dimensional brain cell culture assay. It counts as functional, tissue-based. As to conditions: dose 0.01-10 nM, time 7.0 day. The gist of the method:
as §1

The target in data set [6] is T1, Sphingosine 1-phosphate receptor 3. Kind of data set: Agonist activity at human S1P3 expressed in EDG3-Ga15-bla HEK293T cells incubated for 45 mins by scintillation counting based [35S]GTP-gamma-S binding assay relative to control. It counts as cell membranes, Cell membrane. The gist of the method:
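Membranes from EDG3-Ga15-bla HEK293T cells, 3 μg protein/well, mixed with compound in 3-fold dilution series. Room temperature, 45 min. Filter capture, water washes, scintillation counting. EC50 taken at 50% of each compound's own Ymax.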

For data set [7], the system named is Mus musculus. Kind of data set: Induction of lymphopenia in Balb/c mouse assessed as reduction of circulating lymphocytes at 0.5 mg/kg, po measured after 4 hrs relative to control. It counts as functional. The gist of the method:
(§2)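 Single oral dose to Balb/c mice in PEG300 vehicle, as solution or suspension; vehicle-only group as control. Retro-orbital bleeds at 4 h and 24 h. Lymphocyte counts read on a hematology analyzer. Expressed as % reduction of circulating lymphocytes versus the vehicle group at each time. Group means, n = 3–4 per group.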

The test system of data set [8] is Mus musculus. Kind of data set: Induction of lymphopenia in Balb/c mouse assessed as reduction of circulating lymphocytes at 30 mg/kg, po measured after 4 hrs relative to control. It counts as functional. The gist of the method:
as §2

The test system of data set [9] is Mus musculus. Kind of data set: Induction of lymphopenia in Balb/c mouse assessed as reduction of circulating lymphocytes at 30 mg/kg, po measured after 24 hrs relative to control. It counts as functional. The gist of the method:
as §2

Data set [10] in a line: Drug metabolism in orally dosed Balb/c mouse assessed as phosphate metabolite to parent AUC (0-24 hrs) ratio at after 24 hrs. It counts as ADME, organism-based. Particulars: in vivo, po.
The subject of data set [11] is Mus musculus. Kind of data set: Induction of lymphopenia in orally dosed Balb/c mouse assessed as reduction of circulating lymphocytes measured after 24 hrs relative to control. It counts as functional, organism-based. The gist of the method:
as §2

Data set [12] is described as follows: Unbound fraction in mouse plasma. It counts as ADME, cell-free.
Data set [13] in a line: Unbound fraction in dog plasma. It counts as ADME, cell-free, Canis lupus familiaris.
A short description of data set [14]: Unbound fraction in human plasma. It counts as ADME, cell-free.
Data set [15] is described as follows: Half life in human liver microsomes. It counts as ADME, Microsome.
The next data set deals with Cytochrome P450 2C19 (Homo sapiens, UniProt P33261). The experiment in a line: Inhibition of CYP2C19 (unknown origin). It counts as ADME.
Sequence of Cytochrome P450 2C19 (P33261 whole entry): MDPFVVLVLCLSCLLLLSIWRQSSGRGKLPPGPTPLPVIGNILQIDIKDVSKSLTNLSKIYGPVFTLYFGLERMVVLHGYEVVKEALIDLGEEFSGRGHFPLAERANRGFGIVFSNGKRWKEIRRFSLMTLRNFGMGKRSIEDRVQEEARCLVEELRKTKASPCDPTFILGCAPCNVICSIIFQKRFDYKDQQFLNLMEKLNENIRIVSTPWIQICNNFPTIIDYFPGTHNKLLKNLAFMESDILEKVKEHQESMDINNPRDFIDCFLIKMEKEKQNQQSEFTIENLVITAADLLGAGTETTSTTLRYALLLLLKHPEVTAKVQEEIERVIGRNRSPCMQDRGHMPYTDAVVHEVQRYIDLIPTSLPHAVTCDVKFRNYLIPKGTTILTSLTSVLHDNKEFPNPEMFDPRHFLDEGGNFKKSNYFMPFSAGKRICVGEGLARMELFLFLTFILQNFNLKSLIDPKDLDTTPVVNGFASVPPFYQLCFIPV
Data set [16] concerns Mus musculus. The experiment in a line: Induction of lymphopenia in Balb/c mouse assessed as reduction of circulating lymphocytes at 10 mg/kg, po measured after 24 hrs relative to control. It counts as functional. The gist of the method:
as §2

Data set [17] has as its system Mus musculus. The experiment in a line: Suppression of experimental autoimmune-encephalomyelositis in MOG peptide induced C57BL/6 mouse EAE chronic model assessed as improvement in clinical scores at 0.5 to 4 mg/kg, po dosed every other day. It counts as functional, organism-based. Particulars: dose 0.5-4 mg/kg. The gist of the method:
(§3)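 C57BL/6 female mice, 6–8 weeks, n=10 per group, immunized subcutaneously with MOG35-55 emulsified 1:1 in incomplete Freund's adjuvant plus M. tuberculosis H37RA. Oral dosing from day 1, every other day or daily as stated. Clinical scores graded up to 5 (death) and averaged per group. At termination, lumbar spinal cord taken for formalin fixation and paraffin sections stained with H&E and Luxol Fast Blue. Groups compared by one-way ANOVA with Tukey post test.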

The test system of data set [18] is Mus musculus. The experiment in a line: Induction of lymphopenia in Balb/c mouse assessed as reduction of circulating lymphocytes at 0.5 mg/kg, po measured after 24 hrs relative to control. It counts as functional. The gist of the method: as §2
Data set [19] relates to Mus musculus. Kind of data set: Induction of lymphopenia in Balb/c mouse assessed as reduction of circulating lymphocytes at 1 mg/kg, po measured after 4 hrs relative to control. It counts as functional. The gist of the method:
as §2

The nature of data set [20]: Half life in monkey liver microsomes. It counts as ADME, Macaca mulatta, Microsome. As to conditions: rhesus monkey. Background: Liver microsomes are a subcellular fraction often used to study metabolism.
The nature of data set [21]: Half life in mouse. It counts as ADME, organism-based. As to conditions: in vivo.
A short description of data set [22]: Half life in mouse liver microsomes. It counts as ADME, Microsome.
Data set [23] can be described thus: Inhibition of sodium channel (unknown origin) assessed as reduction in Na+ flux. Further details: species or system Homo sapiens.
The next data set addresses Cytochrome P450 2C9 (Homo sapiens, UniProt P11712). The experiment in a line: Inhibition of CYP2C9 (unknown origin). It counts as ADME.
Data set [24] can be described thus: Unbound fraction in cynomolgus monkey plasma. It counts as ADME, cell-free, Macaca fascicularis.
In data set [25] the test system is Mus musculus. Kind of data set: Suppression of experimental autoimmune-encephalomyelositis in MOG peptide induced C57BL/6 mouse EAE chronic model assessed as improvement in clinical scores at 0.5 mg/kg, po dosed every other day relative to control. It counts as functional. The gist of the method: as §3
Data set [26] has as its system Mus musculus. The experiment in a line: Induction of lymphopenia in Balb/c mouse assessed as reduction of circulating lymphocytes at 10 mg/kg, po measured after 4 hrs relative to control. It counts as functional. The gist of the method:
as §2

Data set [27] deals with Mus musculus. Kind of data set: Suppression of experimental autoimmune-encephalomyelositis in MOG peptide induced C57BL/6 mouse EAE chronic model assessed as reduction in central nervous system damage at 0.5 to 4 mg/kg, po dosed every other day by hematoxylin and eosin staining based histological analysis relative to control. It counts as functional, organism-based. As to conditions: dose 0.5-4 mg/kg. The gist of the method: as §3

For data set [28], the system named is Mus musculus. Kind of data set: Suppression of experimental autoimmune-encephalomyelositis in MOG peptide induced C57BL/6 mouse EAE chronic model assessed as improvement in clinical scores at 4 mg/kg, po dosed every other day relative to control. It counts as functional. The gist of the method:
as §3

Data set [29] is described as follows: Half life in rat liver microsomes. It counts as ADME, Microsome.
A further data set addresses Cytochrome P450 2D6 (Homo sapiens, UniProt P10635). Kind of data set: Inhibition of CYP2D6 (unknown origin). It counts as ADME.
For the next data set, the target named is Cytochrome P450 3A4 (Homo sapiens, UniProt P08684). Kind of data set: Inhibition of CYP3A4 (unknown origin). It counts as ADME.
Sequence of Cytochrome P450 3A4 (P08684 whole entry): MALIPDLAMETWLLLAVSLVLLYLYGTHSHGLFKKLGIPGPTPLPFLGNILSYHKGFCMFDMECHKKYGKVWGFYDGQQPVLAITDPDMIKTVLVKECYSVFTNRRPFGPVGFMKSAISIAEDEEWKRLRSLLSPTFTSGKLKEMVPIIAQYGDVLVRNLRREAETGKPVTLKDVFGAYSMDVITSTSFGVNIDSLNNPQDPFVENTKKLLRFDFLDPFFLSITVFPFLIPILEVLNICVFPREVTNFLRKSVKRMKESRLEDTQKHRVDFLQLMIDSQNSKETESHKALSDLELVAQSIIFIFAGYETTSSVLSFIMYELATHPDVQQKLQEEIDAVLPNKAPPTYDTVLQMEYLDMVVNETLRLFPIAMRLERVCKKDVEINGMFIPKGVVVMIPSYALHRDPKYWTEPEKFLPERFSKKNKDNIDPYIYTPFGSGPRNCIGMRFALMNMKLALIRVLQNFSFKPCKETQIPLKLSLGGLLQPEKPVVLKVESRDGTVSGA
For a further data set, the target named is hERG (KCNH2) (Homo sapiens, UniProt Q12809). The experiment in a line: Inhibition of human ERG expressed in HEK293 cells assessed as inhibition of peak tail current at 0.3 uM by patch clamp analysis. It counts as cell-based. As to conditions: HEK293 cells expressing human ERG. The gist of the method:
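Whole-cell patch clamp on HEK293 cells stably expressing the cloned hERG α subunit, in aqueous buffer pH 7.4 at room temperature. Test pulses at 0.05 Hz stepped from holding to +20 mV for 2 s. Tail currents evoked by a subsequent voltage step. Inhibition measured on peak tail current.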

A further data set has as its target T2, Cytochrome P450 2C8 (Homo sapiens, UniProt P10632).
T2 sequence (P10632 whole entry): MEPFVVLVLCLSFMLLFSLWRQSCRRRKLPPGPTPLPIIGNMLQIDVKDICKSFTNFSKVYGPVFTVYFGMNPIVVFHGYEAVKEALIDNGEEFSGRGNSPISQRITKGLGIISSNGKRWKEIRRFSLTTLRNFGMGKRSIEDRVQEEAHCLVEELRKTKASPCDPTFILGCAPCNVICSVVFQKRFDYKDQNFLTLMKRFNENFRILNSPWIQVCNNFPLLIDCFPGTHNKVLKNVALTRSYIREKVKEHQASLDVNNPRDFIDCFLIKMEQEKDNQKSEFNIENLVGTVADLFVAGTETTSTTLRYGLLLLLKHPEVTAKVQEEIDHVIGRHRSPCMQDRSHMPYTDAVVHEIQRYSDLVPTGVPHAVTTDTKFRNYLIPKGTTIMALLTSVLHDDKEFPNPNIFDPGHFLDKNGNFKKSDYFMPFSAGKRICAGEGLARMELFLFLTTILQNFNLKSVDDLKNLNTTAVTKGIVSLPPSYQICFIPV
Kind of data set: Inhibition of CYP2C8 (unknown origin). It counts as ADME.

Data set [30] can be described thus: Unbound fraction in rat plasma. It counts as ADME, cell-free.

Calls of active or inactive are those of the source.

T1 sequence (Q99500 whole entry): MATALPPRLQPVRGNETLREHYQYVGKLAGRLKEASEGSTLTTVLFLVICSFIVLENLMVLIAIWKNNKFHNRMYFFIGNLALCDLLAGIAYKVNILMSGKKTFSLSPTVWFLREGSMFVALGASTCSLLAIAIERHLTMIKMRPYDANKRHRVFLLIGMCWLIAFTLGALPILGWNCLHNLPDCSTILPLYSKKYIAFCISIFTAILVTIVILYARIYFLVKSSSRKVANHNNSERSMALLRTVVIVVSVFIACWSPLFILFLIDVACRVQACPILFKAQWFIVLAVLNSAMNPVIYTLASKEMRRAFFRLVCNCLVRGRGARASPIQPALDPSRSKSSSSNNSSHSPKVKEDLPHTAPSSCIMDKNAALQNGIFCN
Sequence of Cytochrome P450 2C9 (P11712 whole entry): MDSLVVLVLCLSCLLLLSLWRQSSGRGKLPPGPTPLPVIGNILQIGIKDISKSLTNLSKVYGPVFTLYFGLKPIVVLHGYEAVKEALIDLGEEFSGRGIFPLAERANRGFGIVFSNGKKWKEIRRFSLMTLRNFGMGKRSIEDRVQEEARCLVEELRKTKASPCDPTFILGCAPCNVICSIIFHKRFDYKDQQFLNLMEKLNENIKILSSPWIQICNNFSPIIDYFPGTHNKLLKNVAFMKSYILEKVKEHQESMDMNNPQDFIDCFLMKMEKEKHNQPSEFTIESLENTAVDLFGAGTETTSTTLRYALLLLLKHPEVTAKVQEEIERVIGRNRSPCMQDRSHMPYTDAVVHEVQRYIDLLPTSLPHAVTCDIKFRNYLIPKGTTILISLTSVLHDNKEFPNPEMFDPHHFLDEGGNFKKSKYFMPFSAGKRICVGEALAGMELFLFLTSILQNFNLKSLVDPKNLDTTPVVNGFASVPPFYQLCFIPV
Sequence of hERG (KCNH2) (Q12809 whole entry): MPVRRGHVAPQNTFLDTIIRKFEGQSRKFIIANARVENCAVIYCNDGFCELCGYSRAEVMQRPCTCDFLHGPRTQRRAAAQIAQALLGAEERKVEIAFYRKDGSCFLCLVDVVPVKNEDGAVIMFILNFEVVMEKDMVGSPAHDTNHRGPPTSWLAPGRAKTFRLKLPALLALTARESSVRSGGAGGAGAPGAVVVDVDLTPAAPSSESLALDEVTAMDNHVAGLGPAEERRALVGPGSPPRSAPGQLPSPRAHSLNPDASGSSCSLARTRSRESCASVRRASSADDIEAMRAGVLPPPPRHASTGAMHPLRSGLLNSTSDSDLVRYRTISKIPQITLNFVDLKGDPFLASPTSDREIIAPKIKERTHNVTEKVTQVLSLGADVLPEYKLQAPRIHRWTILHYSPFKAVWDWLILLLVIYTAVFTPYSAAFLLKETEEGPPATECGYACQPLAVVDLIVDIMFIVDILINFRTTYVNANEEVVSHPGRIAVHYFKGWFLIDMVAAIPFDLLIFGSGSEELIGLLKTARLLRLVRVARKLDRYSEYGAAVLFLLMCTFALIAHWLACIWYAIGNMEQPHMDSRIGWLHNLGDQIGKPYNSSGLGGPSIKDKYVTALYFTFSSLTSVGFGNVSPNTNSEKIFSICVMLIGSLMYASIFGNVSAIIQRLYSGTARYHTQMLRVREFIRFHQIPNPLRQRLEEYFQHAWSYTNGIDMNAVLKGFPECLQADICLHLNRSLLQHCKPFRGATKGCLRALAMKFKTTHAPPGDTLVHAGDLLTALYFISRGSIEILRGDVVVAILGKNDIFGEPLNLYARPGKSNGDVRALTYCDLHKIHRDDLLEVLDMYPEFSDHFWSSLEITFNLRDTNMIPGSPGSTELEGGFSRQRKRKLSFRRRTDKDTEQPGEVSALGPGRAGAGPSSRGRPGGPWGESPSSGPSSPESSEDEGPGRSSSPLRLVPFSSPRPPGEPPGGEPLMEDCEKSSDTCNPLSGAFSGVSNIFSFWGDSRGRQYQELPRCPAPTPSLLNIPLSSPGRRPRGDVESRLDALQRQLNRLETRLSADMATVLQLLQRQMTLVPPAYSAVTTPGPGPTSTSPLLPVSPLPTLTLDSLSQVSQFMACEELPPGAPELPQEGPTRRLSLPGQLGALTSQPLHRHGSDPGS
Sequence of Cytochrome P450 2D6 (P10635 whole entry): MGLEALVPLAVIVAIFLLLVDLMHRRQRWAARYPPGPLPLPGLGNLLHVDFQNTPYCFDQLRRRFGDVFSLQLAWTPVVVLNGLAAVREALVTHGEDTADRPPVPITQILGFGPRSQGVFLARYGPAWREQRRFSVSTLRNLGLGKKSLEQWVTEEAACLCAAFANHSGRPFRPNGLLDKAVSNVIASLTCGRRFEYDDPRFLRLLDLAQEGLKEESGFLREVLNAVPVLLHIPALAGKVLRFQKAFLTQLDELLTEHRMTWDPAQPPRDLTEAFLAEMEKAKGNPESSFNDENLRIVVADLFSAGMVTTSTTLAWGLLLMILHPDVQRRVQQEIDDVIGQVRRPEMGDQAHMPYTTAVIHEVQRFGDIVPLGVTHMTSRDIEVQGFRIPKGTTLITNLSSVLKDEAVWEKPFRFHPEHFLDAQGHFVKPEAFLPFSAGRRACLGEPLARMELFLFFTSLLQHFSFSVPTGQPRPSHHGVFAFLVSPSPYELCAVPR

Consider `CCCCCC[C@@H]1CCc2cc([C@H]3CC[C@](N)(COP(=O)(O)O)C3)ccc2C1`, for which, in [1], the IC50 – broadly, the midpoint of a concentration-inhibition curve – is over 1000 nM. The outcome with Cerebellum [2] and in the data set on Cerebellum [5] was Active. The Activity in the data set on Cerebellum [3] is given as 100%. Further, the EC50 (commonly the concentration giving half of the maximal effect) in data set [4] is 6.4 nM; in data set [6] it was over 1000 nM.

With `CCCCCC[C@H]1CCc2cc([C@H]3CC[C@](N)(CO)C3)ccc2C1`, the inhibition in vivo (in general, the relative decrease from the control value, in per cent) at 0.5 mg/kg with Mus musculus [7] worked out at 21%. Moreover, the inhibition in vivo at 30 mg/kg with Mus musculus [8] is 66%; with Mus musculus [9] it was 84%. The Ratio in data set [10] is recorded as 0.57.

For the molecule `CCCCCC[C@H]1CCc2cc([C@H]3CC[C@](N)(COP(=O)(O)O)C3)ccc2C1`, in [1], the IC50 was over 1000 nM. Also, the EC50 was 60 nM in data set [4], over 1000 nM in data set [6] and 35 nM in the data set on Mus musculus [11].

`CCCCCC[C@@H]1CCc2cc([C@H]3CC[C@](N)(CO)C3)ccc2C1` [BMS-986104]: the Fu in data set [12], in data set [13], in [14], in data set [24] and in [30] was under 1% each time. In addition, the inhibition in vivo at 0.5 mg/kg with Mus musculus [7] stood at 52%; with Mus musculus [18] it was 68%. The results for the inhibition in vivo at 30 mg/kg in the data set with Mus musculus [8] and in the data set with Mus musculus [9] were 88% and 90%, respectively. In addition, the half-life – broadly, the time needed for the level to fall by half in the phase considered – in data set [15] is 1.78 h; in [20], 2 h; in data set [21], 98 h; in [22], 2 h; in data set [29] it was 2 h. Besides, the IC50 at Cytochrome P450 2C19 was over 20000 nM; in data set [23], over 80000 nM; against Cytochrome P450 2C9, over 20000 nM; against Cytochrome P450 2D6 it was over 20000 nM; against Cytochrome P450 3A4, 19000 nM; against Cytochrome P450 2C8, 5000 nM. For the same molecule, the results for the inhibition in vivo at 10 mg/kg in the data set with Mus musculus [16] and with Mus musculus [26] were 90% and 80%, respectively. Also, the Activity entry with Mus musculus [17] is “Dose-dependent effect”; with Mus musculus [25] it was 33%; in the data set with Mus musculus [28], 55%; in the data set on Mus musculus [11], “Dose-dependent effect”. Also, the inhibition in vivo at 1 mg/kg in the data set with Mus musculus [19] came out at 52%. In the data set on Mus musculus [27], the outcome was Active. Moreover, the inhibition (commonly the drop in the measured response relative to a control, in per cent) at 0.3 µM on hERG (KCNH2) worked out at 36%. Further, the Ratio in data set [10] was 0.51.

For the origin of these results see ChEMBL document CHEMBL4715806, “Asymmetric Hydroboration Approach to the Scalable Synthesis of ((1R,3S)-1-Amino-3-((R)-6-hexyl-5,6,7,8-tetrahydronaphthalen-2-yl)cyclopentyl)methanol (BMS-986104) as a Potent S1P Receptor Modulator” (J Med Chem, 2016).
